These results are taken from ChEMBL document CHEMBL1772954, “Antifungal, cytotoxic and SAR studies of a series of N-alkyl, N-aryl and N-alkylphenyl-1,4-pyrrolediones and related compounds” (Bioorg Med Chem, 2011).

The subject of data set [1] is Aspergillus fumigatus. Description: Antifungal activity against Aspergillus fumigatus ATCC 26934. In kind it is functional. In outline:
(§1)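 Broth microdilution per CLSI M38-A2 in RPMI-1640 with MOPS at pH 7.0. Inoculum 1-5 × 10^3 CFU/mL, with twofold compound dilutions spanning 250-0.24 µg/ml (final DMSO <1%). Plates incubated at 35 °C, moist and dark, and read when the control fungus had grown. MIC is total growth inhibition. MFC comes from subculturing clear wells in duplicate onto SDA.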

Data set [2] in a line: Cytotoxicity against human erythrocytes assessed as hemolysis by spectrometric analysis. In kind it is cell-based, Erythrocyte. Summed up: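 Human heparinized red blood cells were washed in PBS at pH 7.0 and suspended at 4% in sterile 5% glucose. Compounds from DMSO stocks were diluted in 5% glucose to final concentrations of 250 to 0.24 µg/ml and incubated with the cells at 37 °C. Released hemoglobin was read at 540 nm. HC50 is the concentration giving 50% lysis relative to the drug-free value.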

Data set [3] has as its system SF-268. Put plainly: Cytotoxicity against human SF268 cells assessed as cell growth after 2 days by sulforhodamine B assay. Conditions: SF-268, 48 h. The class given is functional. Summed up:
(§2)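 NCI cell lines were run by the Monks method: cells were plated with compounds from DMSO stocks and incubated 2 days at 37 °C in 5% CO2, in duplicate. Cells were fixed with cold TCA, stained with 0.4% SRB, and the bound dye was solubilized in 10 mM tris-base and read at 515 nm. The zero-day control was subtracted, and GI50 was taken from the curves.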

Data set [4] relates to MCF7. Description: Cytotoxicity against human MCF7 cells assessed as cell growth after 2 days by sulforhodamine B assay. The class given is functional. The note with it: MCF7, 48 h. Summed up: as §2
Data set [5] has as its system Aspergillus niger. Put plainly: Antifungal activity against Aspergillus niger ATCC 9029. The class given is functional. In outline: as §1
Data set [6] deals with Trichophyton rubrum. Description: Antifungal activity against Trichophyton rubrum C 113 2000. In kind it is functional. Summed up:
(§3)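 Dermatophytes tested by CLSI M38-A2 microdilution in MOPS-buffered RPMI-1640 at pH 7.0. Inoculum 1-5 × 10^3 CFU/mL; compounds 250 to 0.24 µg/ml in twofold steps, final DMSO <1%. Incubated at 28 °C in a moist, dark chamber and read according to control growth. MIC is the lowest concentration with complete inhibition. MFC is the lowest concentration with no growth after duplicate subculture on SDA.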

Data set [7] concerns Cryptococcus neoformans. Put plainly: Antifungal activity against Cryptococcus neoformans ATCC 32264. In kind it is functional. In outline: (§4)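 CLSI M27-A3 broth microdilution in RPMI-1640 buffered to pH 7.0 with MOPS. Inoculum 1-5 × 10^3 CFU/mL. Compound twofold dilutions from 250 to 0.24 µg/ml, final DMSO <1%. Incubated at 35 °C in a moist, dark chamber and read at 48 h. MIC is the lowest concentration giving total growth inhibition. For MFC, 5 µL from clear wells was plated in duplicate on SDA; MFC is the lowest concentration with no growth.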

Data set [8] deals with Aspergillus flavus. Description: Antifungal activity against Aspergillus flavus ATCC 9170. In kind it is functional. Summed up:
as §1

The test system of data set [9] is NCI-H460. Description: Cytotoxicity against human H460 cells assessed as cell growth after 2 days by sulforhodamine B assay. Conditions: NCI-H460, 48 h. The class given is functional. Summed up:
as §2
(In general: In SRB staining, fixed cells bind dye roughly in proportion to their protein.)

Data set [10] concerns Candida albicans. Description: Antifungal activity against Candida albicans ATCC 10213. The class given is functional. In outline: as §4
Data set [11] concerns Saccharomyces cerevisiae. Description: Antifungal activity against Saccharomyces cerevisiae ATCC 9763. The class given is functional. In outline:
as §4

Data set [12] concerns Candida tropicalis. Description: Antifungal activity against Candida tropicalis C 131 2000. The class given is functional. Summed up: as §4
In data set [13] the test system is Nannizzia gypsea. Description: Antifungal activity against Microsporum gypseum C 115 2000. The class given is functional. Summed up:
as §3

Data set [14] has as its system Trichophyton mentagrophytes. Put plainly: Antifungal activity against Trichophyton mentagrophytes ATCC 9972. In kind it is functional. In outline:
as §3

≈ marks a conversion by molar mass, not a printed value. Some results are limits rather than exact numbers.

As a reminder, the MFC is the lowest tested concentration that kills the fungus rather than only halting it. The term MIC denotes the least concentration at which growth counts as inhibited. A higher MIC goes with a less susceptible organism. Usually HC50 stands for the concentration giving 50% haemolysis. For orientation: GI50 means the concentration that inhibits growth by half. Regarding `CC1=CC(=O)N(CCc2ccccc2)C1=O`, the MFC worked out at 31.2 µg/mL (≈ 145 µM) in [1]; 250 µg/mL (≈ 1160 µM) in data set [5]; 15.6 µg/mL (≈ 72.6 µM) in [6]; 62.5 µg/mL (≈ 290 µM) in data set [7]; 250 µg/mL (≈ 1160 µM) in data set [8]; 125 µg/mL (≈ 581 µM) in [10]. Also, the minimum fungicidal concentration (MFC) in data set [11] was 62.5 µg/mL (≈ 290 µM); in data set [12] it was 250 µg/mL (≈ 1160 µM); in [13] it was 7.81 µg/mL (≈ 36.3 µM); in data set [14] it was 62.5 µg/mL (≈ 290 µM). Besides, the MIC in [1] came to 31.2 µg/mL (≈ 145 µM); in [5], 62.5 µg/mL (≈ 290 µM); in data set [6], 7.81 µg/mL (≈ 36.3 µM); in data set [7], 31.2 µg/mL (≈ 145 µM); in data set [8] it was 62.5 µg/mL (≈ 290 µM); in data set [10], 62.5 µg/mL (≈ 290 µM). Moreover, the MIC worked out at 31.2 µg/mL (≈ 145 µM) in data set [11], 125 µg/mL (≈ 581 µM) in data set [12], 3.9 µg/mL (≈ 18.1 µM) in [13] and 31.2 µg/mL (≈ 145 µM) in [14]. Further, the 50% haemolytic concentration (HC50) in data set [2] is over 250 µg/mL. Also, the GI50 in data set [3], in data set [4] and in data set [9] was over 10 µg/mL throughout.
